Consider 29 molecules from ChEMBL document CHEMBL2057150, “The synthesis and SAR of calcitonin gene-related peptide (CGRP) receptor antagonists derived from tyrosine surrogates. Part 1” (Bioorg Med Chem Lett, 2012).

The target of data set [1] is T1, Cytochrome P450 3A4 (Homo sapiens, UniProt P08684). The experiment in a line: Inhibition of human recombinant CYP3A4 expressed in baculo-virus infected insect microsomes using benzyloxyresorufin as substrate after 45 mins by fluorescence detection assay. In kind it is ADME, Microsome.
Data set [2] addresses Calcitonin gene-related peptide type 1 receptor (Homo sapiens, UniProt O60894+Q16602). The experiment in a line: Displacement of [125I]CGRP from CGRP receptor in human SK-N-MC cell membrane after 2 hrs. It counts as cell membranes.
Data set [3] has as its target T1, Cytochrome P450 3A4. The experiment in a line: Inhibition of human recombinant CYP3A4 expressed in baculo-virus infected insect microsomes using 7-benzyloxy-4-trifluoromethylcoumarin as substrate after 20 mins by fluorescence detection assay. It counts as ADME, Microsome.
A short description of data set [4]: Cardiovascular toxicity in human coronary arteries assessed as induction of vasoconstriction after 30 mins. Details: species or system Coronary artery. Conditions: for Activity: 0.5 h; for EC50 at 30 min: human coronary arteries. The method in brief: (§1)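 Ex vivo human arteries in tissue baths; test agent applied up to 10 µM and contraction recorded. Serotonin (10 µM) added to each bath at session end as the reference for maximal vessel contractility; contraction expressed as percent of serotonin maximum.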

Data set [5] is described as follows: Cardiovascular toxicity in human coronary arteries assessed as induction of vasoconstriction after 30 mins relative to serotonin. The arrangement: species or system Coronary artery. Summed up:
as §1

Data set [6] is described as follows: Cardiovascular toxicity in human coronary arteries assessed as induction of vasoconstriction up to 10 uM after 30 mins. The conditions noted are these: 0.5 h. Details: species or system Coronary artery. Summed up: as §1
Data set [7] has as its system Callithrix jacchus. The experiment in a line: Antimigraine activity in sc dosed marmosets assessed as inhibition of CGRP-induced increase in facial blood flow administered 30 mins post CGRP-challenge measured up to 105 mins by laser doppler flowmetry. In kind it is functional, organism-based. Summed up: (§2)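 Anesthetized marmosets; facial blood flow raised by iv hαCGRP (10 µg/kg) at 45 min intervals (-30, 15, 60, 105 min). Antagonist given sc at 0 min (dose range 0.3–1 mg/kg). CGRP-induced changes in facial blood flow read by laser Doppler flowmetry.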

Data set [8] has as its system Callithrix jacchus. The experiment in a line: Antimigraine activity in marmosets assessed as inhibition of CGRP-induced increase in facial blood flow at 1 mg/kg, sc administered 30 mins post CGRP-challenge measured up to 105 mins by laser doppler flowmetry. The arrangement: dose 1 mg/kg. It counts as functional, organism-based. The method in brief:
as §2

The source made the active and inactive calls. No cut-off for these calls is given here.

T1 sequence (P08684 whole entry): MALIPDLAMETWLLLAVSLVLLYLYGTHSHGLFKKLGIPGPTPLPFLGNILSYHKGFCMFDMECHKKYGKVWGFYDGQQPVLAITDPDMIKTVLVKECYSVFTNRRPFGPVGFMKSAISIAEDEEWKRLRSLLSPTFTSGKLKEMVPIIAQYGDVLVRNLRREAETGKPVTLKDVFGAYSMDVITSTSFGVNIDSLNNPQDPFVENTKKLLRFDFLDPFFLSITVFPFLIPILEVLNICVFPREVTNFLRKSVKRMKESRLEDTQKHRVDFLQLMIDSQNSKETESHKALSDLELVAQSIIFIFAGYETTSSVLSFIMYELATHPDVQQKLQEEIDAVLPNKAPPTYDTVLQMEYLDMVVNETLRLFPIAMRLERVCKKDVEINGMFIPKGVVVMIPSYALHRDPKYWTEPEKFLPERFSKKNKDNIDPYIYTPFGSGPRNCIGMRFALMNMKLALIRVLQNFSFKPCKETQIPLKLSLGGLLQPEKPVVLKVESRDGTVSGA
Sequence of Calcitonin gene-related peptide type 1 receptor (Q16602 whole entry, one chain of several): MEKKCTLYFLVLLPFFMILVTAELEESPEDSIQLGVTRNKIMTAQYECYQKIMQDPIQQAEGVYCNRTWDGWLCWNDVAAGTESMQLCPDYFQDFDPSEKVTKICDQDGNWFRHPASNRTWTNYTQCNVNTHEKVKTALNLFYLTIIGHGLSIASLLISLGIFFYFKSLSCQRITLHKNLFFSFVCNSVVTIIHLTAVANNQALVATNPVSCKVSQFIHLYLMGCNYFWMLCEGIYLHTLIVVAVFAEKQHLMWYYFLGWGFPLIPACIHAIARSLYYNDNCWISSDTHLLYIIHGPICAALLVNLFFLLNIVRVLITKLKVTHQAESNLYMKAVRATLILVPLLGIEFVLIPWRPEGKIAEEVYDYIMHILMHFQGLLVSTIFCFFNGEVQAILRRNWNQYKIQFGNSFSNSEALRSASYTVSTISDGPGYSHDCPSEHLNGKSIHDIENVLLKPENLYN

As usually defined, the IC50 is the midpoint of a concentration-inhibition curve. Usually Ki stands for a dissociation constant, usually derived from enzyme kinetics or from competition with a known ligand. For the molecule `CC(C)C[C@@H](NC(=O)N1CCC(n2c(=O)[nH]c3ccccc32)CC1)C(=O)N1CCC(N2CCCCC2)CC1`, the IC50 on Cytochrome P450 3A4 [1] came to 16000 nM. The inhibitory constant (Ki) in data set [2] is 2400 nM. `O=C(N[C@H](CCc1ccccc1)C(=O)N1CCC(N2CCCCC2)CC1)N1CCC(n2c(=O)[nH]c3ccccc32)CC1`: the Ki in data set [2] is above 1000 nM.

With `O=C(N[C@H](Cc1ccccc1)C(=O)N1CCC(N2CCCCC2)CC1)N1CCC(n2c(=O)[nH]c3ccccc32)CC1`, in data set [2], the Ki worked out at 300 nM.

Turning to `O=C(NC(Cc1ccc2[nH]ccc2c1)C(=O)N1CCC(N2CCCCC2)CC1)N1CCC(n2c(=O)[nH]c3ccccc32)CC1` (racemic), on Cytochrome P450 3A4 [1], the IC50 was found to be 2500 nM. Besides, the Ki in data set [2] worked out at 32 nM.

As for `O=C(N[C@H](Cc1csc2ccccc12)C(=O)N1CCC(N2CCCCC2)CC1)N1CCC(n2c(=O)[nH]c3ccccc32)CC1`, the IC50 at Cytochrome P450 3A4 [1] turned out to be 84 nM; on Cytochrome P450 3A4 [3] it was 870 nM. The Ki in data set [2] came to 0.55 nM.

Consider `O=C(N[C@@H](Cc1cc(Br)c(O)c(Br)c1)C(=O)N1CCC(N2CCCCC2)CC1)N1CCC(n2c(=O)[nH]c3ccccc32)CC1`, for which, in data set [2], the inhibition constant (Ki) was above 1000 nM.

On to `Cn1cc(C[C@@H](NC(=O)N2CCC(n3c(=O)[nH]c4ccccc43)CC2)C(=O)N2CCC(N3CCCCC3)CC2)c2ccccc21`, for which, at Cytochrome P450 3A4 [1], the IC50 was 100 nM. In addition, the Ki in data set [2] came to 16 nM.

The term EC50 denotes the midpoint of the concentration-response curve. The term Emax denotes the size of the effect at its maximum, as opposed to the concentration needed. Turning to `CNS(=O)(=O)Cc1ccc2[nH]cc(CCN(C)C)c2c1`, in data set [4], the Activity entry was “Dose-dependent effect” and the EC50 at 30 min was 120 nM. Further, the maximal response (Emax) at 0.5 h in data set [5] came to 48%. As to `O=C(N[C@H](Cc1ccc2[nH]c(=O)oc2c1)C(=O)N1CCC(N2CCCCC2)CC1)N1CCC(N2Cc3ccccc3NC2=O)CC1`, at Cytochrome P450 3A4 [1], the IC50 was found to be 30000 nM. In addition, in data set [2], the Ki was found to be 0.27 nM. `Nc1ccc(C[C@@H](NC(=O)N2CCC(n3c(=O)[nH]c4ccccc43)CC2)C(=O)N2CCC(N3CCCCC3)CC2)cc1`: the Ki in data set [2] came out at 750 nM. `CC(=O)Nc1ccc(C[C@@H](NC(=O)N2CCC(n3c(=O)[nH]c4ccccc43)CC2)C(=O)N2CCC(N3CCCCC3)CC2)cc1`: the Ki in data set [2] was 1900 nM. Take `CN(C)CCc1c[nH]c2ccc(C[C@H]3COC(=O)N3)cc12` [ZOLMITRIPTAN]: in data set [4], the Activity result is reported as “Dose-dependent effect” and the EC50 at 30 min came to 40 nM. Further, in data set [5], the maximal response (Emax) at 0.5 h came to 39%. For the molecule `O=C(N[C@H](CCc1ccc(O)cc1)C(=O)N1CCC(N2CCCCC2)CC1)N1CCC(n2c(=O)[nH]c3ccccc32)CC1`, the Ki in data set [2] came out at 2100 nM. For `COc1ccc(C[C@@H](NC(=O)N2CCC(n3c(=O)[nH]c4ccccc43)CC2)C(=O)N2CCC(N3CCCCC3)CC2)cc1`, the Ki in data set [2] turned out to be 1400 nM. On to `O=C(N[C@@H](C(=O)N1CCC(N2CCCCC2)CC1)c1ccccc1)N1CCC(n2c(=O)[nH]c3ccccc32)CC1`, for which, in data set [2], the Ki is above 1000 nM.

For the molecule `NC(=O)CC[C@@H](NC(=O)N1CCC(n2c(=O)[nH]c3ccccc32)CC1)C(=O)N1CCC(N2CCCCC2)CC1`, in data set [2], the Ki was above 1000 nM. For `O=C(N[C@H](Cc1ccc2ccccc2c1)C(=O)N1CCC(N2CCCCC2)CC1)N1CCC(n2c(=O)[nH]c3ccccc32)CC1`, the IC50 on Cytochrome P450 3A4 [1] came to 30 nM. In addition, the Ki in data set [2] was determined as 230 nM. Turning to `O=C(NC(Cc1ccc2[nH]ncc2c1)C(=O)N1CCC(N2CCCCC2)CC1)N1CCC(n2c(=O)[nH]c3ccccc32)CC1` (racemic), on Cytochrome P450 3A4 [1], the IC50 was 17000 nM. In addition, the Activity result in data set [6] is “Non-toxic”. Also, the Ki in data set [2] was found to be 68 nM. For `O=C(N[C@H](Cc1cccc2ccccc12)C(=O)N1CCC(N2CCCCC2)CC1)N1CCC(n2c(=O)[nH]c3ccccc32)CC1`, the IC50 on Cytochrome P450 3A4 [1] is 30 nM. Further, the Ki in data set [2] was found to be 7.2 nM. As for `O=C(N[C@H](Cc1ccc2[nH]ncc2c1)C(=O)N1CCC(N2CCCCC2)CC1)N1CCC(N2Cc3ccccc3NC2=O)CC1`, the Activity entry in data set [6] is given as “Non-toxic”. Further, the inhibition entry with Callithrix jacchus [7] was “Dose-dependent effect”. `O=C(N[C@H](Cc1ccc(O)cc1)C(=O)N1CCC(N2CCCCC2)CC1)N1CCC(n2c(=O)[nH]c3ccccc32)CC1`: the IC50 at Cytochrome P450 3A4 [1] was above 40000 nM. Besides, the Ki in data set [2] was determined as 2.5 nM. As for `Cc1nc2cc(C[C@@H](NC(=O)N3CCC(N4Cc5ccccc5NC4=O)CC3)C(=O)N3CCC(N4CCCCC4)CC3)ccc2[nH]1`, in data set [2], the Ki amounted to 28 nM. Take `O=C(O)CC[C@@H](NC(=O)N1CCC(n2c(=O)[nH]c3ccccc32)CC1)C(=O)N1CCC(N2CCCCC2)CC1`: the Ki in data set [2] is above 1000 nM. Regarding `O=C(N[C@H](Cc1c[nH]c2ccccc12)C(=O)N1CCC(N2CCCCC2)CC1)N1CCC(n2c(=O)[nH]c3ccccc32)CC1`, the concentration for half-maximal inhibition (IC50) on Cytochrome P450 3A4 [1] is above 40000 nM. Also, the inhibitory constant (Ki) in data set [2] was 84 nM. For `O=C(N[C@H](Cc1ccc(-c2ccccc2)cc1)C(=O)N1CCC(N2CCCCC2)CC1)N1CCC(n2c(=O)[nH]c3ccccc32)CC1`, in that order: 1300 nM and 250 nM. Taken in the same sequence, the figures for `O=C1Cc2cc(C[C@@H](NC(=O)N3CCC(N4Cc5ccccc5NC4=O)CC3)C(=O)N3CCC(N4CCCCC4)CC3)ccc2N1` were 11000 nM and 0.65 nM. For `O=C(N[C@H](Cc1cc(Br)c(O)c(Br)c1)C(=O)N1CCC(N2CCCCC2)CC1)N1CCC(n2c(=O)[nH]c3ccccc32)CC1`, in that order: 2400 nM and 0.65 nM. Take `O=C(N[C@H](Cc1ccc2nn[nH]c2c1)C(=O)N1CCC(N2CCCCC2)CC1)N1CCC(N2Cc3ccccc3NC2=O)CC1`: the IC50 at Cytochrome P450 3A4 [1] was 23000 nM. Further, the Ki in data set [2] is 0.55 nM.

Regarding `O=C(N[C@@H](Cc1ccc2[nH]ncc2c1)C(=O)N1CCC(N2CCCCC2)CC1)N1CCC(N2Cc3ccccc3NC2=O)CC1`, the half-inhibitory concentration (IC50) on Cytochrome P450 3A4 [1] worked out at 7300 nM. Moreover, the inhibition result in the data set with Callithrix jacchus [8] is “inactive”.
